In ChEMBL document CHEMBL1124299, “Synthesis and thromboxane A2 antagonist activity of N-benzyltrimetoquinol analogues” (J Med Chem, 1988):

How the values were obtained:
[1] = species: Homo sapiens; test: Inhibition of 0.5-0.7 uM of U-46,619 induced [14C]5-HT secretion; type: functional
Summary of the method: (§1)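 Human platelet-rich plasma from medication-free volunteers. Dense-granule secretion measured as release of radioactivity from prelabeled platelets, induced by ADP or U46619. Inhibitors added 1 min before the inducer, which was used at the minimum concentration giving maximal aggregation. Values are IC50s.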

[2] = species: Homo sapiens; test: Inhibition of 0.5-0.7 uM of U-46,619 induced human platelet aggregation; type: functional
Summary of the method: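 Human platelet-rich plasma from donors medication-free for at least 10 days. Born turbidometric aggregation, with U46619 at the minimum concentration giving maximal aggregation. Inhibitor added 1 min before U46619. IC50 taken from the change in light-transmittance amplitude at 4 min.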

[3] = species: Rattus norvegicus; test: Inhibition of U-46,619-induced contraction of Rat thoracic aorta in the presence of indomethacin, KB; type: functional
[4] = species: Rattus norvegicus; test: Inhibition of U-46,619-induced contraction of Rat thoracic aorta in the presence of indomethacin (control); type: functional
Summary of the method: (§2)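 Rat thoracic aortic strips equilibrated 1 h in Krebs-Henseleit solution containing 3 X 10^-6 M indomethacin; TMQ analogues tested at 100 µM against U46619-induced contraction. Cumulative U46619 concentration-response curves by the van Rossum method. U46619 EC50 read graphically from individual percent response vs log concentration plots and expressed as pD2. Significance level 5% versus control.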

[5] = species: Rattus norvegicus; test: Inhibition of U-46,619-induced contraction of Rat thoracic aorta in the presence of indomethacin, at conc 100 uM; type: functional; summary of the method: as §2
[6] = species: Rattus norvegicus; test: Log of KB that is, inhibition of U-46,619-induced contraction of Rat thoracic aorta in the presence of indomethacin; type: functional
[7] = species: Homo sapiens; test: Inhibition of 0.5-0.7 uM of ADP induced [14C]5-HT secretion; type: functional, organism-based; details: in the assay text read “1.5-1.9 uM” for “0.5-0.7 uM”; summary of the method: as §1
[8] = species: Homo sapiens; test: Inhibition of 1.5-1.9 uM of ADP-induced human platelet aggregation; type: functional
Summary of the method: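 Platelet-rich plasma from human volunteers free of medication for at least 10 days. Turbidometric (Born) aggregation in a dual-channel aggregometer, with ADP at the minimum concentration giving maximal aggregation. Inhibitor added 1 min before ADP. IC50 derived from the change in light-transmittance amplitude at 6 min. Mean ± SEM of three preparations.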

[9] = species: Rattus norvegicus; test: Inhibition of U-46,619-induced contraction of Rat thoracic aorta in the presence of indomethacin control); type: functional; summary of the method: as §2
[10] = species: Rattus norvegicus; test: Inhibition of U-46,619-induced contraction of Rat thoracic aorta in the presence of indomethacin; type: functional; summary of the method: as §2
[11] = species: Rattus norvegicus; test: Inhibition of U-46,619-induced contraction of Rat thoracic aorta expressed as pKB value of the compound; type: functional
[12] = species: Rattus norvegicus; test: Inhibition against U-46,619-induced contraction of Rat thoracic aorta was determined expressed as pA2; type: functional; details: read-out: pA2 (converted)
[13] = species: Rattus norvegicus; test: Inhibition of U-46,619-induced contraction of Rat thoracic aorta in the presence of indomethacin(control); type: functional; summary of the method: as §2

Row | SMILES | IC50 [1] | IC50 [2] | Kb [3] | pD2 [4] | pD2 [5] | pKB [6] | IC50 [7] | IC50 [8] | pD2 [9] | Kb [10] | pKB [11] | Kb [12] | pD2 [13]
1 | COc1ccc(CN2CCc3cc(O)c(O)cc3C2Cc2cc(OC)c(OC)c(OC)c2)cc1 (stereo not given) | 56.2 µM | 50.2 µM | 69.2 µM | 8.07 | 7.64 | 4.16 | – | – | – | – | – | – | –
2 | COc1cc(CC2c3cc(O)c(O)cc3CCN2Cc2ccc(Cl)cc2)cc(OC)c1OC (stereo not given) | 128 µM | 119 µM | – | 8.1 | 8.09 | – | – | – | – | – | – | – | –
3 | COc1cc(CC2c3cc(O)c(O)cc3CCN2Cc2ccccc2)cc(OC)c1OC (stereo not given) | 66.4 µM | 67.4 µM | 138 µM | 8.11 | 7.86 | 3.86 | 54.1 µM | 67.5 µM | – | – | – | – | –
4 | COc1cc(CC2c3cc(O)c(O)cc3CCN2Cc2ccc([N+](=O)[O-])cc2)cc(OC)c1OC (stereo not given) | 269 µM | 296 µM | 89.1 µM | 8.21 | 7.84 | 4.05 | 289 µM | 359 µM | – | – | – | – | –
5 | COc1cc(CC2c3cc(O)c(O)cc3CCN2Cc2ccc(Cl)c(Cl)c2)cc(OC)c1OC (stereo not given) | 264 µM | 257 µM | – | – | 8.22 | – | – | – | 8.12 | – | – | – | –
6 | COc1cc(NCc2ccc3nc(N)nc(N)c3c2C)cc(OC)c1OC [TRIMETREXATE] | 0.75 µM | 0.77 µM | – | – | 6.78 | – | – | – | – | 4.26 µM | 5.37 | – | –
7 | COc1cc(CC2c3cc(O)c(O)cc3CCN2Cc2ccc(C)cc2)cc(OC)c1OC (stereo not given) | 40.4 µM | 55.9 µM | 55 µM | – | 7.58 | 4.26 | – | – | – | – | – | 30.2 µM | 8.05
8 | COc1cc(CC2c3cc(O)c(O)cc3CCN2Cc2ccc(N)cc2)cc(OC)c1OC (stereo not given) | 27.1 µM | 27 µM | 162 µM | 8.26 | 8.03 | 3.79 | 29.1 µM | 40 µM | – | – | – | – | –
